Test results from ChEMBL document CHEMBL1122260, “Synthesis and biological activity of prostaglandin lactones” (J Med Chem, 1983).
Calls of active or inactive are those of the source. The calls are words filed in the database; no cut-off is given here.

Columns and labels:
[1] = Plasma hydrolysis of percent cross reaction of substrate with PGF2-alpha antisera; assay type: ADME, cell-free
Summary of the method: (§1)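 Substrates incubated with saline (control), hog liver esterase, or rat, monkey or human blood plasma for 2 h or 20 h; released PGF2α quantified by radioimmunoassay as cross-reactivity with PGF2α antisera. PGF2α itself served as assay positive control. Substrate cross-reaction with the antisera determined separately.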

Gerbillinae [2] = experiment: Gerbil colon stimulation relative to PGE1 (100); Range from (0.3-1); assay type: functional
Summary of the method: (§2)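 Isolated ascending colon from male gerbils (Meriones unguiculatus) mounted in de Jalon's solution (NaCl 154 mM, KCl 0.54 mM, CaCl2 0.27 mM, NaHCO3 1.78 mM, glucose 5.55 mM); isotonic contractions recorded with linear transducers in 5-mL baths.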

Sus scrofa [3] = organism: Sus scrofa; experiment: Plasma hydrolysis following 2 h incubation with hog liver esterase; assay type: functional; summary of the method: as §1
Sus scrofa [4] = organism: Sus scrofa; experiment: Plasma hydrolysis following 20 hr incubation with hog liver esterase; assay type: functional; summary of the method: as §1
Homo sapiens [5] = organism: Homo sapiens; experiment: Plasma hydrolysis following 2 hr incubation with human plasma; assay type: functional; summary of the method: as §1
Homo sapiens [6] = organism: Homo sapiens; experiment: Plasma hydrolysis following 20 hr incubation with human plasma; assay type: functional; summary of the method: as §1
Monkey [7] = experiment: Plasma hydrolysis following 20 hr incubation with monkey plasma; assay type: functional, Cercopithecidae; summary of the method: as §1
Monkey [8] = experiment: Plasma hydrolysis following 2 hr incubation with monkey plasma; assay type: functional, Cercopithecidae; summary of the method: as §1
Rattus norvegicus [9] = organism: Rattus norvegicus; experiment: Plasma hydrolysis following 2 hr incubation with rat plasma; assay type: functional; summary of the method: as §1
Rattus norvegicus [10] = organism: Rattus norvegicus; experiment: Plasma hydrolysis following 20 hr incubation with rat plasma; assay type: functional; summary of the method: as §1
Rattus norvegicus [11] = experiment: in vivo urinary excretion of PGF2-alpha metabolite in rats, when administered sc (1 mg/rat) urinary excretion on day 2. Range is between (1.2-2.0); assay type: functional, Urine
Rattus norvegicus [12] = organism: Rattus norvegicus; experiment: Blood pressure potency in rat relative to PGF2-alpha (100); value ranges from (0.3-1); assay type: functional
Summary of the method: (§3)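 Mature female albino rats, pentobarbital anesthesia (30 mg/kg ip, supplemented as needed), pretreated with atropine sulfate (0.08 mg sc) and pentolinium tartrate (2 mg iv). Test solutions or emulsions injected via femoral vein; carotid arterial pressure recorded by transducer. Change in mmHg (rise or fall) compared with standards: PGE1 for depressor, PGF2α for pressor responses.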

Rattus norvegicus [13] = experiment: in vivo Urinary excretion of PGF2-alpha metabolite in rats, when administered sc (1 mg/rat) urinary excretion on day. c1(27.2-31.1); assay type: functional, Urine
Gerbillinae [14] = experiment: Gerbil colon stimulation relative to PGE1 (100); Range from (0.1-0.3); assay type: functional; summary of the method: as §2
Rattus norvegicus [15] = organism: Rattus norvegicus; experiment: Blood pressure potency in rat relative to PGE1 (100); value ranges from (0.1-0.3); assay type: functional; summary of the method: as §3
Gerbillinae [16] = experiment: Gerbil colon stimulation relative to PGE1 (100); assay type: functional; summary of the method: as §2
Rattus norvegicus [17] = organism: Rattus norvegicus; experiment: Blood pressure potency in rat relative to PGE1 (100); assay type: functional; summary of the method: as §3
Gerbillinae [18] = experiment: Gerbil colon stimulation relative to PGE1 (100); Range from (32-100); assay type: functional; summary of the method: as §2
Gerbillinae [19] = experiment: Gerbil colon stimulation relative to PGE1 (100); Range is between (0.3-1); assay type: functional; summary of the method: as §2
Rattus norvegicus [20] = organism: Rattus norvegicus; experiment: Blood pressure potency in rat relative to PGE1 (100). Range is between (10-32); assay type: functional; summary of the method: as §3
Rattus norvegicus [21] = organism: Rattus norvegicus; experiment: Blood pressure potency in rat relative to PGE1 (100); compound is biphasic and weak.; assay type: functional, organism-based; summary of the method: as §3
Gerbillinae [22] = experiment: Gerbil colon stimulation relative to PGE1 (100); Range from (1-3); assay type: functional; summary of the method: as §2
Rattus norvegicus [23] = organism: Rattus norvegicus; experiment: Blood pressure potency in rat relative to PGF2-alpha (100); value ranges from (3-10); assay type: functional; summary of the method: as §3
Gerbillinae [24] = experiment: Gerbil colon stimulation relative to PGE1 (100); Range is between (0.1-0.3); assay type: functional; summary of the method: as §2
Rattus norvegicus [25] = experiment: In vivo urinary excretion of PGF2-alpha metabolite in rats, when administered sc (1 mg/rat) urinary excretion on day 1 Range is between (31.9-155).; assay type: functional, Urine
Rattus norvegicus [26] = experiment: In vivo urinary excretion of PGF2-alpha metabolite in rats, when administered sc (1 mg/rat) urinary excretion on day 2 Range is between (2.2-5.6).; assay type: functional, Urine
Gerbillinae [27] = experiment: Gerbil colon stimulation relative to PGE1 (100); Range is between (1-3); assay type: functional; summary of the method: as §2
Rattus norvegicus [28] = organism: Rattus norvegicus; experiment: Blood pressure potency in rat relative to PGF2-alpha (100). Range is between(3-10).
Rattus norvegicus [29] = organism: Rattus norvegicus; experiment: Blood pressure potency in rat relative to PGE1 (100); value ranges from( 0.1-0.3); assay type: functional; summary of the method: as §3
Gerbillinae [30] = experiment: Gerbil colon stimulation relative to PGE1 (100); Ranges from (0.1-0.3); assay type: functional; summary of the method: as §2
Rattus norvegicus [31] = organism: Rattus norvegicus; experiment: Blood pressure potency in rat relative to PGE1 (100); IA means inactive; assay type: functional, organism-based; summary of the method: as §3
Rattus norvegicus [32] = organism: Rattus norvegicus; experiment: Blood pressure potency in rat relative to […]; T denotes toxic; assay type: organism-based; summary of the method: as §3
Rattus norvegicus [33] = organism: Rattus norvegicus; experiment: Blood pressure potency in rat relative to PGF2-alpha (100). Range is between (32-100).; assay type: functional; summary of the method: as §3
Rattus norvegicus [34] = organism: Rattus norvegicus; experiment: Blood pressure potency in rat relative to PGE1 (100); Range is between (1-3); assay type: functional; summary of the method: as §3
Rattus norvegicus [35] = organism: Rattus norvegicus; experiment: Blood pressure potency in rat relative to PGF2-alpha (100). Range is between (0.3-1); assay type: functional; summary of the method: as §3
Rattus norvegicus [36] = experiment: in vivo urinary excretion of PGF2-alpha metabolite in rats, when administered sc (1 mg/rat) urinary excretion on day 1; assay type: functional, Urine
Rattus norvegicus [37] = experiment: in vivo urinary excretion of PGF2-alpha metabolite in rats, when administered sc (1 mg/rat) urinary excretion on day 2; assay type: functional, Urine
Rattus norvegicus [38] = organism: Rattus norvegicus; experiment: Blood pressure potency in rat relative to PGE1 (100). Range is between (0.1-3); assay type: functional; summary of the method: as §3
Rattus norvegicus [39] = experiment: in vivo Urinary excretion of PGF2-alpha metabolite in rats, when administered sc (1 mg/rat) urinary excretion on day 2 Range is between (0.7-1.1).; assay type: functional, Urine
Rattus norvegicus [40] = experiment: in vivo Urinary excretion of PGF2-alpha metabolite in rats, when administered sc (1 mg/rat) urinary excretion on day 1 Range is between (1.3-1.6).; assay type: functional, Urine

CCCCC[C@H](O)/C=C/C1[C@@H]2C[C@@H](O)[C@H]1C/C=C\CCCC(=O)O2 (stereo not given in full)
Cross reaction [1]: 0.09% | Relative potency (Gerbillinae [2]): 0.3 | Hydrolysis (Sus scrofa [3]): 28.3% | Hydrolysis (Sus scrofa [4]): 100% | Hydrolysis (Homo sapiens [5]): 0.2% | Hydrolysis (Homo sapiens [6]): 0.6% | Hydrolysis (Monkey [7]): 15.5% | Hydrolysis (Monkey [8]): 2.4% | Hydrolysis (Rattus norvegicus [9]): 43% | Hydrolysis (Rattus norvegicus [10]): 80.6% | Urinary excretion (Rattus norvegicus [11]): 1.6 µg | Relative potency (Rattus norvegicus [12]): 0.3 | Urinary excretion (Rattus norvegicus [13]): 27.2 µg

CCCCC[C@@H]1/C=C\C2C(=O)CC(O)[C@@H]2C/C=C\CCCC(=O)O1 (stereo not given in full)
Relative potency (Gerbillinae [14]): 0.1 | Relative potency (Rattus norvegicus [15]): 0.1

CCCCC[C@@H]1/C=C\C2[C@H](O)C[C@H](O)[C@@H]2CCCCCCC(=O)O1 (stereo not given in full)
Relative potency (Gerbillinae [16]): <0.1 | Relative potency (Rattus norvegicus [17]): <0.1

CCCCC[C@@H](/C=C/C1[C@H](O)C[C@H](O)[C@@H]1C/C=C\CCCC(=O)O)OC(C)=O (stereo not given in full)
Cross reaction [1]: 2.4% | Hydrolysis (Sus scrofa [3]): 59.1% | Hydrolysis (Sus scrofa [4]): 85% | Hydrolysis (Homo sapiens [5]): 3.3% | Hydrolysis (Homo sapiens [6]): 6.8% | Hydrolysis (Monkey [7]): 9.4% | Hydrolysis (Monkey [8]): 3.6% | Hydrolysis (Rattus norvegicus [9]): 18% | Hydrolysis (Rattus norvegicus [10]): 25.7%

CCCCC(C)(C)[C@H](O)/C=C/C1[C@H](O)C[C@@H]2OC(=O)CCC/C=C\C[C@H]12 (stereo not given in full)
Relative potency (Gerbillinae [18]): 32 | Relative potency (Rattus norvegicus [15]): 0.1

CCCCC[C@H](O)/C=C/C1C(=O)C[C@@H]2OC(=O)CCC/C=C\C[C@H]12 (stereo not given in full)
Relative potency (Gerbillinae [19]): 0.3 | Relative potency (Rattus norvegicus [20]): 10

O=C1CCC/C=C\C[C@H]2C(=O)C[C@@H](O)C2/C=C\[C@@H](CCc2ccccc2)O1 (stereo not given in full)
Relative potency (Gerbillinae [19]): 0.3 | Relative potency (Rattus norvegicus [21]): Weak

CCCCC[C@@H]1/C=C\C2[C@H](O)CC(=O)[C@@H]2CCCCCCC(=O)O1 (stereo not given in full)
Relative potency (Gerbillinae [16]): <0.1 | Relative potency (Rattus norvegicus [17]): <0.1

C[C@@](O)(/C=C/C1[C@H](O)C[C@@H]2OC(=O)CCC/C=C\C[C@H]12)CCc1ccccc1 (stereo not given in full)
Relative potency (Gerbillinae [22]): 1 | Relative potency (Rattus norvegicus [23]): 3

CCCCC[C@@H]1/C=C\C2CCC(=O)[C@@H]2C/C=C\CCCC(=O)O1 (stereo not given in full)
Relative potency (Gerbillinae [14]): 0.1 | Relative potency (Rattus norvegicus [17]): <0.1

CCCCC[C@@H]1/C=C\C2[C@H](O)C[C@H](O)[C@@H]2C/C=C\CCCC(=O)O1 (stereo not given in full)
Cross reaction [1]: 0.9% | Relative potency (Gerbillinae [24]): 0.1 | Hydrolysis (Sus scrofa [3]): 55.3% | Hydrolysis (Sus scrofa [4]): 75.6% | Hydrolysis (Homo sapiens [5]): 55.6% | Hydrolysis (Homo sapiens [6]): 57.9% | Hydrolysis (Monkey [7]): 41.7% | Hydrolysis (Monkey [8]): 8.4% | Hydrolysis (Rattus norvegicus [9]): 51.4% | Hydrolysis (Rattus norvegicus [10]): 58.7% | Relative potency (Rattus norvegicus [17]): <0.1 | Urinary excretion (Rattus norvegicus [25]): 77.1 µg | Urinary excretion (Rattus norvegicus [26]): 3.9 µg

CCCCC[C@](C)(O)/C=C/C1[C@H](O)C[C@@H]2OC(=O)CCC/C=C\C[C@H]12 (stereo not given in full)
Relative potency (Gerbillinae [27]): 1 | Relative potency (Rattus norvegicus [28]): 3

CCCCC[C@](C)(O)/C=C/C1[C@H](O)C[C@@H]2OC(=O)C(F)(F)CC/C=C\C[C@H]12 (stereo not given in full)
Relative potency (Gerbillinae [22]): 1 | Relative potency (Rattus norvegicus [29]): 0.1

O=C1CCC/C=C\C[C@@H]2C(/C=C\[C@@H](COc3ccccc3)O1)[C@H](O)C[C@@H]2O (stereo not given in full)
Relative potency (Gerbillinae [30]): 0.1 | Relative potency (Rattus norvegicus [31]): inactive | Relative potency (Rattus norvegicus [32]): Toxic

O=C1CCC/C=C\C[C@@H]2C(/C=C\[C@@H](CCc3ccccc3)O1)[C@H](O)C[C@@H]2O (stereo not given in full)
Relative potency (Gerbillinae [16]): <0.1 | Relative potency (Rattus norvegicus [33]): 32

CCCCC[C@@H]1/C=C\C2[C@H](O)CC(=O)[C@@H]2C/C=C\CCCC(=O)O1 (stereo not given in full)
Relative potency (Gerbillinae [27]): 1 | Relative potency (Rattus norvegicus [34]): 1

CCCCC[C@](C)(O)/C=C/C1[C@@H]2C[C@@H](O)[C@H]1C/C=C\CCCC(=O)O2 (stereo not given in full)
Relative potency (Gerbillinae [16]): <0.1 | Relative potency (Rattus norvegicus [35]): 0.3

CCCCC[C@@H]1/C=C\C2C=CC(=O)[C@@H]2C/C=C\CCCC(=O)O1 (stereo not given in full)
Relative potency (Gerbillinae [27]): 0.1 | Relative potency (Rattus norvegicus [17]): 0.1

CCCCC[C@H](O)/C=C/[C@@H]1[C@@H](C/C=C\CCCC(=O)O)[C@@H](O)C[C@H]1O [DINOPROST]
Cross reaction [1]: 100% | Hydrolysis (Sus scrofa [3]): 100% | Hydrolysis (Sus scrofa [4]): 100% | Hydrolysis (Homo sapiens [5]): 100% | Hydrolysis (Homo sapiens [6]): 100% | Hydrolysis (Monkey [7]): 100% | Hydrolysis (Monkey [8]): 100% | Hydrolysis (Rattus norvegicus [9]): 100% | Hydrolysis (Rattus norvegicus [10]): 100% | Urinary excretion (Rattus norvegicus [36]): 252 µg | Urinary excretion (Rattus norvegicus [37]): 14.5 µg

CCCCC[C@H](O)/C=C/C1[C@H](O)C[C@@H]2OC(=O)CCC/C=C\C[C@H]12 (stereo not given in full)
Cross reaction [1]: < 0.05% | Relative potency (Gerbillinae [27]): 1 | Hydrolysis (Sus scrofa [3]): 0.2% | Hydrolysis (Sus scrofa [4]): 1.8% | Hydrolysis (Homo sapiens [5]): 0.06% | Hydrolysis (Homo sapiens [6]): 0.4% | Hydrolysis (Monkey [7]): 0.3% | Hydrolysis (Monkey [8]): 0.06% | Hydrolysis (Rattus norvegicus [9]): 0.2% | Hydrolysis (Rattus norvegicus [10]): 0.8% | Relative potency (Rattus norvegicus [38]): 0.1 | Urinary excretion (Rattus norvegicus [39]): 0.9 µg | Urinary excretion (Rattus norvegicus [40]): 1.4 µg
